This is a sample that favours compounds with a hit; in the whole collection about 3.5% have one here.
RGS4 inh: inhibitors of human RGS4. P49798. HEK293 M3R/RGS4 inducible, Fluo-4 calcium flux; active compounds read high; triggered by carbachol at its EC20. B-score at 10 µM. actives 0.45% (n = 310,000). AID 463165;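 active = B-score, a plate-corrected calcium signal, over three deviations above library mean, with baseline fluorescence within five deviations of library mean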;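 note: RGS4 expression induced by doxycycline in cells with stable M3 receptor; B-score is computed from the integrated fluorescence ratio over baseline after carbachol; higher B-score means a larger calcium signal and so more RGS4 inhibition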
Target sequence (P49798 whole entry, looked up): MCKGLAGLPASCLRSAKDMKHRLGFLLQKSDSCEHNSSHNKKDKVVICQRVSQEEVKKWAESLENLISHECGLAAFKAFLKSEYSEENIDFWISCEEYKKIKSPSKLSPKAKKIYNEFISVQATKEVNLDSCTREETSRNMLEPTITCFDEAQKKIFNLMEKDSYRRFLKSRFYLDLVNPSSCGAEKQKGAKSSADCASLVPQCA
MrgX1 antagonist: blocks BAM8-22 activation of human MrgX1 receptor; actives 1.3% (n = 310,000); B-score at 10 µM; AID 588676; MRGX1-HEK293 calcium flux, Fluo-4, BAM8-22 antagonism; active compounds read low; Q96LB2;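 active = calcium-response B-score plate-corrected more than 3 library SD below zero, starting fluorescence within 5 deviations, no agonist response on first addition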;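 note: peak minus trough fluorescence over baseline after final BAM8-22 challenge near maximal dose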
Target sequence (Q96LB2 whole entry, looked up): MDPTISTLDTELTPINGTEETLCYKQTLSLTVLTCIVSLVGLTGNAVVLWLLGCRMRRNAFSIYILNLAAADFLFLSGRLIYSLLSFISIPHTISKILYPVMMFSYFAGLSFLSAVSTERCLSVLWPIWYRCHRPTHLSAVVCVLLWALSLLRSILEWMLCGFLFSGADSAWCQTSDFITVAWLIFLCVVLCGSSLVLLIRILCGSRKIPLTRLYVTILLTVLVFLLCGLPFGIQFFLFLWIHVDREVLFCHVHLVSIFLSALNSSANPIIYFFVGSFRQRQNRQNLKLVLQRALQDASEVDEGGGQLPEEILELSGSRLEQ
RGS4 pot: potentiators or activators of RGS4; HEK293 M3R/inducible RGS4, carbachol calcium flux Fluo4; active compounds read low; B-score at 10 µM; actives 0.92% (n = 310,000); AID 463111;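 active = B-score of the integrated calcium signal more than 4 SD below the library mean, with starting fluorescence not abnormally high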;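 note: negative B-score means reduced calcium response which marks RGS4 activation or potentiation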
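Material: Inducible-RGS4 HEK293 cells carrying M3 receptor; also added: carbachol at ECmax as muscarinic agonist stimulus; incubation: compound preincubation 20 min at room temperature before agonist; signal: Fluo4-AM (2 µM) calcium-flux fluorescence, kinetic read; measure: integrated calcium ratio converted to B score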
MrgX1 agonist: human MrgX1 receptor agonism, primary screen. Q96LB2. MrgX1-HEK293 cells, Fluo-4 calcium fluorescence, agonist mode; active compounds read high. B-score at 10 µM. AID 588627. actives 0.44% (n = 310,000);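 active = calcium response B-score plate-corrected fluorescence ratio at least 3 library SD, with starting fluorescence B-score inside 5 SD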
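System: HEK293 cells stably expressing human MrgX1 receptor; Dosing: test compound in the initial addition of three; Schedule: overnight plating, then 30 min 37 °C plus 30 min room-temperature dye loading; Detection: kinetic calcium dye fluorescence, Fluo-4 NW; Controls: per-plate positive and negative controls for Z′ factor.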
MrgX1 allo act: human MrgX1 positive allosteric modulation, primary screen | Q96LB2 | MrgX1-HEK293, Fluo-4 calcium flux, FDSS; active compounds read high | B-score at 10 µM | actives 0.63% (n = 310,000);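 active = plate-corrected calcium response at least 3 library SD above typical, normal starting fluorescence, not activating the receptor alone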;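 note: compound read alongside a low EC10 to EC30 dose of BAM8-22 agonist; peak minus trough fluorescence over baseline measured at the second addition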
MrgX1 ant reconf: confirmation of human MrgX1 receptor antagonists | shares compounds with MrgX1 antagonist | MrgX1-HEK293, BAM8-22 calcium flux, Fluo-4; active compounds read low | remaining BAM8-22 calcium response % of control (active compounds read low), % at 10 µM | actives 19% (n = 2,300);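 active = remaining agonist calcium response no higher than 100% minus 3 SD of agonist-only control wells, with starting fluorescence near control levels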;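 note: agonist BAM8-22 given at a near maximal EC90 to ECmax level; peak minus minimum fluorescence divided by baseline after agonist addition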
HEK293 Ca flux: counter-screen for MrgX1 antagonists: effect in parental HEK293 cells; shares compounds with MrgX1 antagonist; Fluo-4 calcium fluorescence, FDSS; fluorescence ratio F(max-min)/F0 at 10 µM; actives 2% (n = 4,000); AID 624111;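 active = duplicate-averaged calcium fluorescence ratio at least three times the standard deviation of buffer wells, a nonspecific response in parental cells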
HEK293 Ca counter: MrgX1 allosteric activator counter-screen hit in parental HEK293 cells | shares compounds with MrgX1 antagonist | parental HEK293 calcium flux, Fluo-4 fluorescence ratio; active compounds read high | fluorescence ratio F(max-min)/F0 at 10 µM | actives 0.4% (n = 4,000);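 active = calcium fluorescence ratio, averaged over duplicates, at least 3 SD of the buffer-well ratio, meaning a nonspecific response in receptor-free cells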;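 note: untransfected parental HEK293 lacking MrgX1 used as counterscreen for MrgX1 allosteric activators; fluorescence change taken during the second addition on a kinetic imager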
HEK293 Ca cntr2: activity in parental HEK293 cells lacking MrgX1 receptor. shares compounds with MrgX1 antagonist. Fluo-4 calcium fluorescence (FDSS); active compounds read high. fluorescence ratio F(max-min)/F0 at 10 µM. actives 8.7% (n = 4,000);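 active = calcium fluorescence ratio at least three times the spread of buffer wells, meaning a non-specific response in parental cells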
Of the large screens only hits and unclear results are named; the others gave an inactive call (follow-up assays come after a bar, where shown).

C[C@@H]1NCCc2cc(O)c(O)cc21	none (no result: RGS4 inh, RGS4 pot)
Cc1cc(N2C(=O)CC(N3CCC(n4c(=O)[nH]c5ccccc54)CC3)C2=O)no1 (stereo not drawn)	MrgX1 antagonist -5.4 | MrgX1 ant reconf inactive | HEK293 Ca flux inactive | HEK293 Ca counter inactive | HEK293 Ca cntr2 inactive
COCCN(C(=O)COC(=O)Cc1ccccc1)c1c(N)n(Cc2ccccc2)c(=O)[nH]c1=O	none
Cc1c(C(=O)N2CCC3(CC2)OCCO3)oc2ccc(S(=O)(=O)N3CCOCC3)cc12	MrgX1 antagonist -4.5 | MrgX1 ant reconf inactive | HEK293 Ca flux inactive | HEK293 Ca counter inactive | HEK293 Ca cntr2 inactive
CCCN1CCC[C@@H](c2cccc(O)c2)C1	MrgX1 antagonist -5.6 (no result: RGS4 inh, RGS4 pot) | MrgX1 ant reconf 80% | HEK293 Ca flux inactive | HEK293 Ca counter inactive | HEK293 Ca cntr2 inactive
CC(C)CCn1c(=O)c(C(=O)NCc2ccc3c(c2)OCO3)c(O)c2ccccc21	MrgX1 antagonist -7.7 | MrgX1 ant reconf inactive | HEK293 Ca flux inactive | HEK293 Ca counter inactive | HEK293 Ca cntr2 inactive
COC(=O)C1=C(N)Oc2cc(C)oc(=O)c2C12C(=O)Nc1ccccc12 (stereo not drawn)	none
CC1=CC(C)C(COC(N)=O)(COC(N)=O)C(C)C1 (stereo not drawn)	none
CCCCCCN1CCN(c2ccc(Cl)cc2)CC1	none
C=CCOC(=O)C1=C(C)OC(N)=C(C#N)[C@@]12C(=O)N(CC(N)=O)c1ccccc12	MrgX1 antagonist -5.7 | MrgX1 ant reconf inactive | HEK293 Ca flux inactive | HEK293 Ca counter inactive | HEK293 Ca cntr2 inactive
CCOC(=O)C(O)(c1ccc(NC(=S)NC(=O)c2ccc(Cl)cc2Cl)c(C)c1)C(F)(F)F (stereo not drawn)	MrgX1 antagonist -4.7 | MrgX1 ant reconf inactive | HEK293 Ca flux inactive | HEK293 Ca counter inactive | HEK293 Ca cntr2 inactive
O=C1CNC(c2ccccc2Cl)c2cc(Br)ccc2N1 (stereo not drawn)	none
COC(=O)C1=C(c2ccc(S(C)(=O)=O)cc2)C[C@@H]2CC[C@H]1N2C(=O)NCC1CC1	MrgX1 antagonist -9.4 | MrgX1 ant reconf inactive | HEK293 Ca flux inactive | HEK293 Ca counter inactive | HEK293 Ca cntr2 inactive
ClCCN1CCN(c2ccnc3cc(Cl)ccc23)CC1	MrgX1 antagonist -17 | MrgX1 ant reconf 12% | HEK293 Ca flux inactive | HEK293 Ca counter inactive | HEK293 Ca cntr2 inactive
COc1cc(CC2(CCc3ccncc3)C(=O)N(C)C(=O)N(C)C2=O)cc(OC)c1OC	none
C=CCN1C(=O)NC(=O)C(Cc2ccc(OC)c(OC)c2)C1=O (stereo not drawn)	MrgX1 antagonist -4.8 | MrgX1 ant reconf inactive | HEK293 Ca flux inactive | HEK293 Ca counter inactive | HEK293 Ca cntr2 inactive
Cc1c(C(=O)N2CCC3(CC2)OCCO3)oc2ccccc12	none
Clc1ccccc1CN1CCN(c2ccccc2)CC1	none
CN1CCc2nc(SCC(=O)OC(C)(C)C)c(C#N)cc2C1	none
CC(C)CCn1c(=O)c(C(=O)Nc2ccccc2S(N)(=O)=O)c(O)c2ccccc21	none
O=C(c1ccc2c3c(cccc13)CC2)C1CCCN(Cc2ncc[nH]2)C1 (stereo not drawn)	MrgX1 antagonist -4.7 | MrgX1 ant reconf inactive | HEK293 Ca flux inactive | HEK293 Ca counter inactive | HEK293 Ca cntr2 inactive
CC(=NCCCN1CCOCC1)c1c(O)[nH]c(=O)[nH]c1=O	none
O=C1CCN(C(=O)C(Cl)Cl)N1	none
